Consider 14 molecules from ChEMBL document CHEMBL1150864, “Antimalarial compounds from Rhaphidophora decursiva” (J Nat Prod, 2001).

The IC50 is the concentration at which inhibition is half-maximal.

Values after ≈ are worked out from the molar mass of the structure shown. Where only a bound is given, the exact number is not on record here.

The subject of series [1] is Plasmodium falciparum. Nature of the series: Antiplasmodial activity against chloroquine-sensitive Plasmodium falciparum D6 by [3H]hypoxanthine uptake. It is filed as functional, organism-based. A digest of the protocol:
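P. falciparum D6 kept in type A+ human erythrocytes (RPMI-1640, NaHCO3, HEPES, hypoxanthine, 10% Albumax II) under 5% O2/5% CO2/90% N2 at 37 °C. Plated at 0.5-1% parasitemia, 1% hematocrit with serial dilutions from 4 mg/mL stock, triplicate; 24 h, then 0.5 μCi [3H]hypoxanthine for 18 h more. Scintillation counting; IC50 by nonlinear regression versus zero-drug controls.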

The test system of series [2] is Plasmodium falciparum. The experiment in a line: Antiplasmodial activity against chloroquine-resistant Plasmodium falciparum W2 by [3H]hypoxanthine uptake. It is filed as functional, organism-based. An outline of the steps: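 P. falciparum W2 grown in type A+ human erythrocytes in RPMI-1640 with NaHCO3, HEPES, hypoxanthine and 10% Albumax II, 5% O2/5% CO2/90% N2, 37 °C. Samples from 4 mg/mL stock tested in triplicate at 0.5-1% parasitemia, 1% hematocrit. After 24 h, 0.5 μCi [3H]hypoxanthine added for 18 h more; IC50 by nonlinear regression, zero-drug controls as 100%.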

The nature of series [3]: Selectivity index, ratio of ED50 for human KB cells to IC50 for chloroquine-sensitive Plasmodium falciparum D6. It is filed as functional.
Series [4] in a line: Cytotoxicity against human KB cells after 72 hrs. The note with it: read-out: ED50. It is filed as cell-based.
Series [5] can be described thus: Selectivity index, ratio of ED50 for human KB cells to IC50 for chloroquine-resistant Plasmodium falciparum W2. It is filed as functional.

On to `COc1cc([C@H]2OC[C@H]3[C@@H]2CO[C@@H]3c2cc(OC)c(O)c(OC)c2)ccc1O`, for which, in series [1] (D6, 42 h), the IC50 is greater than 10 µg/mL.

`COc1cc([C@@H]2OC[C@@H]3[C@H]2CO[C@H]3c2cc(OC)c(O)c(OC)c2)cc(OC)c1O`: in series [1] (D6, 42 h), the IC50 is greater than 10 µg/mL.

`CCCCNC(=O)c1ccccc1`: the IC50 in series [1] (D6, 42 h) is greater than 10 µg/mL.

For the molecule `COc1cc([C@H]2OC[C@@H]3C(=O)OC[C@@H]32)cc(OC)c1O`, the IC50 in series [1] (D6, 42 h) was greater than 10 µg/mL.

As to `CC(=O)/C=C/[C@@]1(O)C(C)=CC(=O)CC1(C)C`, in series [1] (D6, 42 h), the IC50 was greater than 10 µg/mL.

`CCCCCC1(O)OC(=O)C(C)=C1C` (stereo unspecified) returned an IC50 in series [1] (D6, 42 h) greater than 10 µg/mL.

Turning to `C/C=C/c1cc(OC)c(O[C@H](C)[C@@H](O)c2cc(OC)c(OC)c(OC)c2)c(OC)c1` (relative stereo) [POLYSYPHORIN], the IC50 in series [2] was determined as 0.368 µg/mL (≈ 0.879 µM); in series [1] (D6), 0.404 µg/mL (≈ 0.965 µM). Further, the “Selectivity Index” value stood at 5 in series [3] and 6 in series [5]. For the same molecule, the CC50 at 72 h in series [4] amounted to 2 µg/mL (≈ 4.78 µM).

On to `COc1cc([C@@H]2OC[C@H]3[C@@H]2CO[C@H]3c2ccc(O)c(OC)c2)ccc1O` [(-)-PINORESINOL], for which the IC50 in series [1] (D6, 42 h) is greater than 10 µg/mL.

As for `C[C@@H]1CC[C@H]2[C@@H](C)C(=O)O[C@@H]3O[C@@]4(C)CC[C@@H]1[C@]32OO4` [ARTEMISININ], the IC50 in series [2] amounted to 0.002 µg/mL (≈ 0.00708 µM). The “Selectivity Index” value in series [3] and in series [5] was greater than 10000 each time. In addition, in series [4], the CC50 at 72 h is greater than 20 µg/mL.

For the molecule `COc1cc([C@H]2O[C@@H](c3cc(OC)c(OC)c(OC)c3)[C@H](C)[C@H]2C)cc(OC)c1OC` [EPIGRANDISIN], the results for the IC50 in series [2] and in series [1] (D6) were 3.34 µg/mL (≈ 7.72 µM) and greater than 10 µg/mL, respectively. Also, the “Selectivity Index” value is reported as less than 2 in series [3] and 4 in series [5]. Moreover, the CC50 at 72 h in series [4] turned out to be 16 µg/mL (≈ 37 µM).

`COc1cc([C@@H]2O[C@@H](c3cc(OC)c(OC)c(OC)c3)[C@H](C)[C@H]2C)cc(OC)c1OC` [GRANDISIN]: the results for the IC50 in series [2] and in series [1] (D6) were 1.48 µg/mL (≈ 3.43 µM) and 1.51 µg/mL (≈ 3.49 µM), respectively. Also, the “Selectivity Index” value is recorded as 7 in series [3] and 8 in series [5]. The CC50 at 72 h in series [4] amounted to 14 µg/mL (≈ 32.4 µM).

For the molecule `C=C[C@H]1CN2CC[C@H]1C[C@H]2[C@H](O)c1ccnc2ccc(OC)cc12` [QUININE], the IC50 stood at 0.041 µg/mL (≈ 0.126 µM) in series [2] and 0.009 µg/mL (≈ 0.0277 µM) in series [1] (D6). Besides, the “Selectivity Index” value was greater than 2000 in series [3] and greater than 490 in series [5]. In addition, the CC50 at 72 h in series [4] was greater than 20 µg/mL.

As to `COc1cc(O)cc2c1C(=O)OOC(C)CCCCC/C=C/2` (stereo unspecified) [RHAPHIDECURPEROXIN], the IC50 in series [2] stood at 0.42 µg/mL (≈ 1.37 µM); in series [1] (D6), 0.54 µg/mL (≈ 1.76 µM). Further, the “Selectivity Index” value in series [3] was determined as 0.7; in series [5], 1. For the same molecule, in series [4], the CC50 at 72 h came out at 4 µg/mL (≈ 13.1 µM).

Regarding `C=CCc1cc(OC)c(O[C@H](C)[C@@H](O)c2cc(OC)c(OC)c(OC)c2)c(OC)c1` [RHAPHIDECURSINOL B], the results for the IC50 in series [2] and in series [1] (D6) were 4.68 µg/mL (≈ 11.2 µM) and 5.37 µg/mL (≈ 12.8 µM), respectively. Moreover, the entries for the “Selectivity Index” value in series [3] and in series [5] were 1 and 2, respectively. Besides, the CC50 at 72 h in series [4] came to 10 µg/mL (≈ 23.9 µM).
